# Compounds with a hit are over-represented: about 1.7% of the library has one in this group of screens.
# LMPTP inh – blocks human LMPTP phosphatase | P24666 | recombinant LMPTP-A, OMFP fluorogenic substrate, fluorescence intensity | inhibition, % at 20 µM | 0.22% of 360,000 active | AID 651560;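 active means compounds that cut the enzyme signal by at least half of the control window in the single-dose screen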
# Target sequence (P24666 whole entry, looked up): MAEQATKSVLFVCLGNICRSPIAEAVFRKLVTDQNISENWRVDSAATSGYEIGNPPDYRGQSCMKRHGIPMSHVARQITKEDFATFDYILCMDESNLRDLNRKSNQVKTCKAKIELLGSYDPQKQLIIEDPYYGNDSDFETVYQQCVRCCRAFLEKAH
#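 Test system: LMPTP-A phosphatase enzyme. Amount: LMPTP-A at 0.625 nM final in the reaction. Reagent: OMFP substrate, 400 µM final. Times: 50 min at room temperature. Signal: endpoint fluorescence intensity from OMFP dephosphorylation. Read-out basis: % inhibition. Benchmarks: no-enzyme and uninhibited controls.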
# SUMO1-SIM PPI – modulators of human SUMO1-mediated protein-protein interactions. 0.33% of 360,000 active. SUMO1 binding to a labelled peptide, TR-FRET, 1 h. inhibition, % at 20 µM. P63165; in the data active means inhibition above about 37%
# Target sequence (P63165 whole entry, looked up): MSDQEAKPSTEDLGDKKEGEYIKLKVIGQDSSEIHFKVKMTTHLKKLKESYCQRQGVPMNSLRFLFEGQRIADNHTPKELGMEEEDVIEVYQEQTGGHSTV
# STEP inh – blocks human striatal-enriched tyrosine phosphatase | P54829 | recombinant STEP, OMFP fluorogenic substrate, fluorescence | inhibition, % at 20 µM | 0.25% of 360,000 active;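 active means inhibition at 20 µM, scaled per plate between control wells, above about 37%, limit read from the data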
#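 Measure: Control-normalized % inhibition with plate pattern correction | Test system: STEP phosphatase, cell-free reaction | Medium: pH 6.0 Bis-Tris with DTT and Tween 20 | Technique: Fluorescence, 480/540 nm | Times: Reaction 20 min, ambient temperature | Doses: Single compound dose of 20 µM, 1% DMSO final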
# DNMT1 inh – blocks human DNA methyltransferase DNMT1 | P26358 | 0.83% of 360,000 active | DNMT1 molecular beacon, Hinp1I cleavage, fluorescence | inhibition (reported as % activation of signal), % at 10 µM; in the data active means inhibition above about 50%
# Scp-1 inhibitor – blocks human Scp-1 phosphatase activity; Q9GZU7; Recombinant Scp1, phosphopeptide, malachite green phosphate absorbance; inhibition, % at 20 µM; 0.88% of 340,000 active;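 active means inhibition above about 50% at 20 µM, limit read from the data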
# Target sequence (Q9GZU7 76-261 limits assumed): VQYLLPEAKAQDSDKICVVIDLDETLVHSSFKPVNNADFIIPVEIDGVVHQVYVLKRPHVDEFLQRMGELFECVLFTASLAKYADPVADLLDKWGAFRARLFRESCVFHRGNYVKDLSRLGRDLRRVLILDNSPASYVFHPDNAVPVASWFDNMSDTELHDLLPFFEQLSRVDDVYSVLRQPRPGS
#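 Test system: SCP-1 catalytic domain; Buffer or medium: Acidic Tris acetate buffer with magnesium and detergent; Also added: Phosphorylated 17-residue peptide substrate; Compound: single 20 µM dose, 1% DMSO; Schedule: enzyme reaction 45 min at room temperature, colour 5 min, stabilisation 30 min; Signal: Phosphate-binding colour reagent, absorbance read at 630 nm.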
# DNMT1 interf DR – shows spectral interference in the DNMT1 beacon assay; shares compounds with DNMT1 inh; molecular beacon fluorescence, spectral interference counter-screen; IC50, µM; 200 tested, under 10 active; call rule not given here
# DNMT1 confirm – confirmation of human DNMT1 inhibitors. DNMT1 molecular beacon HinP1I cleavage, fluorescence. AID 602385. shares compounds with DNMT1 inh. inhibition, % at 10 µM. 8% of 2,300 active;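 active means average inhibition of at least 30% in the single-concentration confirmation test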
# Beacon interf – counter-screen for DNMT1 inhibitors: spectral interference; shares compounds with DNMT1 inh; DNMT1 molecular beacon spectral interference counterscreen, fluorescence 485/520; activation (fluorescence interference), % at 10 µM; 1% of 2,300 active; AID 602387;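 active means activation of at least 30% at 10 µM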;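 further: DNMT1 catalytic domain with a HinP1I cleavage step and a FAM/dabcyl DNA beacon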
# Hits are given with their value; - = inactive; . = not tested or not shown.
SMILES,LMPTP inh,SUMO1-SIM PPI,STEP inh,DNMT1 inh,Scp-1 inhibitor,DNMT1 confirm,Beacon interf,others
CCn1cc(C(=O)O)c(=O)c2cc(F)c(N3CCN(C)CC3)cc21,-,-,-,-,-,.,.,
O=C(c1cc(N2CCOCC2)c(F)cc1[N+](=O)[O-])N1CCOCC1,-,-,-,-,-,.,.,
Cc1ccccc1OCC(=O)Nc1ccccc1NC(=O)c1ccco1,-,-,-,-,-,.,.,
COc1ccc(/C=C2/SC(=O)N(CCC(=O)Nc3ccccc3)C2=O)cc1OC,-,-,-,62,-,-,-,
Cn1c(=O)c2cc(NC(=O)NCCc3ccccc3)ccc2n1Cc1ccccc1,-,-,-,69,.,-,-,
C=CC(=O)NCC1OCCc2ccccc21 (stereo not drawn),-,-,-,-,-,.,.,
CCN(CC)C1CC(=O)N(c2cccc(Cl)c2)C1=O (stereo not drawn),-,-,-,-,-,.,.,
NC(=O)CC[C@H](NC(=O)c1ccc(F)cc1)C(=O)OCC(=O)NCc1ccc(F)cc1,-,-,-,52,-,-,-,
COCCNC(=O)CSc1ccc(Cl)cc1,-,-,-,-,-,.,.,
C=C(C)C(=O)Nc1cccc(C2=NOC3(C2)C[C@@H](C(N)=O)N(C(=O)/C=C/C=C/C)C3)c1 (stereo partly drawn),-,105,-,105,75,90,-,DNMT1 interf DR=-
CC1=C(C(=O)N2CCOCC2)CC(CC(=O)NCC2CCCCC2)C(=O)N1CCC1=CCCCC1 (stereo not drawn),-,-,-,-,.,.,.,
COc1ccc2[nH]cc(CCNC(=O)Cc3c(F)cccc3Cl)c2c1,-,-,-,71.9,-,-,-,
O=S(=O)(c1ccccc1)c1nnn2c1nc(NC1CCN(Cc3ccccc3)CC1)c1cc(Cl)ccc12,-,-,-,-,-,.,.,
CCC1S/C(=N/S(=O)(=O)c2ccc(N)cc2)NC1=O (stereo not drawn),-,-,-,66.2,-,-,-,
CCOC(=O)c1c(C)[nH]c(C(=O)OCC(=O)Nc2ccc(OCC)cc2)c1C,-,-,-,69,-,-,-,
CC1(C)N=C(c2ccccc2)C(c2ccccc2)=N1,-,-,-,-,-,.,.,
Cc1ccc2cc(C#N)c(SCC(=O)NNC(=O)Cc3ccccc3)nc2c1,-,-,-,-,-,-,-,
CC1Cc2ccccc2N1S(=O)(=O)c1cccc(C(=O)N2CCN(c3ncccn3)CC2)c1 (stereo not drawn),-,-,-,-,-,.,.,
CCC(=O)Nc1ccc(C(=O)N/N=C/c2ccc([N+](=O)[O-])cc2)cc1,-,-,-,-,-,.,.,
COc1cccc(S(=O)(=O)N(C)C[C@@H]2Oc3cc(Br)ccc3S(=O)(=O)N([C@@H](C)CO)C[C@@H]2C)c1,-,-,-,82.9,.,-,-,
C=CCn1c(N)c(C(=O)OCCC)c2nc3ccccc3nc21,-,-,-,59.7,-,-,-,
Cc1cc(C)cc(N=C2NC(=O)/C(=C/c3cccs3)S2)c1,-,-,-,-,-,.,.,
COc1ccc(-c2cnnc(N/N=C/c3ccc(C)o3)n2)cc1,-,-,-,-,-,.,.,
CC(=O)Nc1ccc(S(=O)(=O)NCC(CCC(=O)O)C(F)(F)F)cc1 (stereo not drawn),-,-,-,59.9,-,-,-,
O=C(Nc1cccc(Br)c1)C1CCCC1,-,-,-,-,-,.,.,
SMILES,LMPTP inh,SUMO1-SIM PPI,STEP inh,DNMT1 inh,Scp-1 inhibitor,DNMT1 confirm,Beacon interf,others
CCOC(=O)c1cn(-c2nc(-c3ccc(Cl)c(Cl)c3)cs2)c2c(F)c(N3CCOCC3)c(F)cc2c1=O,-,-,-,58,-,-,-,
O=C1/C(=C/c2ccco2)SC(=S)N1CC1CCCO1 (stereo not drawn),-,-,47.0,71.2,63.2,-,-,
O=C(CNC(=O)c1sc2ccccc2c1Cl)NCc1cccc(C(F)(F)F)c1,-,-,-,-,-,.,.,
COc1ccc(N2CCN(S(=O)(=O)c3ccc(-c4cnc(C5CC5)o4)cc3)CC2)cc1,-,-,-,74,-,-,-,
Cc1cc2cc(CNS(=O)(=O)c3ccc4ccccc4c3)ccc2n1C,-,-,-,54,-,-,-,
CN(C)C(=O)c1c([N+](=O)[O-])ncn1C,-,-,-,-,-,.,.,
CCC1(CC)C(=O)Nc2ccccc21,-,-,-,74.7,-,-,-,
COc1ccc(C(=O)OCC(=O)Nc2ncc([N+](=O)[O-])s2)cc1OC,-,-,-,99.4,51.1,86.4,-,DNMT1 interf DR=-
CCC(C)N1CCC2(CC1)N=c1c(c3c4c5c(C)c(O)c3c(O)c1=NC(=O)C(C)=CC=C[C@H](C)[C@H](O)[C@@H](C)[C@@H](O)[C@@H](C)[C@H](OC(C)=O)[C@H](C)[C@@H](OC)C=CO[C@@](C)(O5)C4=O)N2 (stereo partly drawn),-,-,-,-,-,.,.,
CCCCCCNC(=O)O[C@H]1C[C@@H]2C(=O)N(c3ccccc3)C(=O)[C@@H]2[C@@H]2CN(S(=O)(=O)c3ccc(C)cc3)C[C@]12O,-,-,-,75.6,.,-,-,
Cn1c2ccccc2c(=O)c2c(=O)n(-c3ccccc3)c(C3CCCCC3)nc21,-,-,-,-,-,.,.,
N#Cc1c2nc3ccccc3nc2n2cc(NC(=O)c3ccc(F)cc3)ccc12,-,-,-,103,-,-,-,
COc1cccc2c1OCC(C(=O)O)C2 (stereo not drawn),-,-,-,53,-,-,-,
Cn1c2ccccc2c2c(=O)oc3ccccc3c21,-,-,-,52,-,-,-,DNMT1 interf DR=-
CCCCNc1ccc2nsnc2c1[N+](=O)[O-],-,-,-,-,-,.,.,
CC(=O)Nc1cc(-c2ccccc2N(C)C)cn2c(-c3ccc(S(C)(=O)=O)cc3)cnc12,-,-,-,189,.,-,-,
CC1(C)Cc2c(C#N)c(NCCCO)nc(-c3ccccc3)c2CO1,-,-,-,65.5,-,-,-,
CCOC(=O)c1c(C)[nH]c(C(=O)OC(C)C(=O)Nc2ccc(C)cc2)c1C (stereo not drawn),-,-,-,74,.,-,-,
O=C1c2cc(CO)cc(O)c2C(=O)c2c(O[C@@H]3OC(CO)[C@@H](O)[C@@H](O)[C@@H]3O)cccc21 (stereo partly drawn),-,-,-,-,-,.,.,
C=C/C(C)=C/CC1C(=C)CCC2C(C)(C(=O)O)CCCC12C (stereo not drawn),-,-,-,80.8,-,-,-,
O=C(O)c1ccccc1NS(=O)(=O)c1cccc(C(F)(F)F)c1,-,-,-,-,-,.,.,
CCOc1ccc(NC(=O)C2CCN(S(=O)(=O)CC)CC2)cc1,-,-,-,60,-,-,-,
